The structures appear in SMILES notation.

Data set [1] deals with Liver microsome. Description: Intrinsic clearance in Sprague-Dawley rat liver microsomes after 30 mins by LC-ESI-MS analysis. In kind it is ADME. Conditions: 0.5 h. In a few lines: (§1)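 2'-OH-TCC at 0.2, 0.5, 1, 2, 3, 5, 10 and 50 µM incubated with liver microsomes (alamethicin, MgCl2, saccharolactone, UDPGA; 37 °C), sampled at 5, 10, 15 and 30 min. Samples ≥5 µM diluted 1:9 in ACN; LC-ESI-MS. KM and vmax fitted from rate vs concentration; intrinsic clearance derived from these; mean and SD of three.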

A short description of data set [2]: (§2) Drug metabolism in Sprague-Dawley rat liver microsomes after 30 mins by LC-ESI-MS analysis. The data set is classed as ADME. Conditions: Sprague-Dawley, liver microsomes. In a few lines:
as §1

Data set [3] deals with Liver microsome. The description is as §2. The data set is classed as ADME. Conditions: microsomes, 0.5 h. In a few lines: as §1
For data set [4], the target named is T1, UDP-glucuronosyltransferase 2B4 (Homo sapiens, UniProt P06133).
T1 sequence (P06133 whole entry): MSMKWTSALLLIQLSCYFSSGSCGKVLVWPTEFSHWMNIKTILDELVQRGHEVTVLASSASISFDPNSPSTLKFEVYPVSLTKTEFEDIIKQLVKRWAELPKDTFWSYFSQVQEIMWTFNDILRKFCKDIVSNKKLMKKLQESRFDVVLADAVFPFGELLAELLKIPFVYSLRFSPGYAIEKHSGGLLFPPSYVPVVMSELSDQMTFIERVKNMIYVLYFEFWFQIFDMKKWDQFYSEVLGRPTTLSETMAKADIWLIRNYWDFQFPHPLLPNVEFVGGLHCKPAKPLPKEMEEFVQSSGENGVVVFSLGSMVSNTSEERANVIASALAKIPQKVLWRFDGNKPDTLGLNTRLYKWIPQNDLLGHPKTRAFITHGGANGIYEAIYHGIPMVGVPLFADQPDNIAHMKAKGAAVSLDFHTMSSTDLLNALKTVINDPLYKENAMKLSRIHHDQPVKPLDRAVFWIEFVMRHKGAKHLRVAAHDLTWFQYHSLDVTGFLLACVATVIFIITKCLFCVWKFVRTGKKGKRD
Description: Drug metabolism assessed as human UGT2B4-mediated N'-glucuronide-triclocarban formation expressed in baculovirus infected insect sf9 cells incubated for 5 mins prior to UDPGA addition measured after 5 to 30 mins by LC-UV analysis. In kind it is ADME. In a few lines: (§3)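 Microsomes or UGT Supersomes (5 µg protein) were held 15 min on ice with alamethicin in 100 mM potassium phosphate pH 7.4. TCC was added at 10 µM (2% DMSO) with 10 mM MgCl2 and 10 mM saccharolactone, pre-warmed 5 min at 37 °C, then started with UDPGA. Samples at 5, 10, 15 and 30 min were quenched in ACN. Product was read by LC-UV at 265 nm; rate came from regression over time, three incubations.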

Data set [5] can be described thus: Drug excretion in Swiss webster mouse urine assessed as N-glucuronide-triclocarban formation at 5 mg/kg, po by LC-MS analysis. The data set is classed as ADME, organism-based. More on the design: dose 5 mg/kg, route oral. Particulars: in vivo. In a few lines: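 Mice were housed two per metabolic cage, with blank urine collected over the 24 h before dosing. TCC was given by oral gavage as a 1 mg/mL solution in 20/80 DMSO/PEG400 (v/v) at 5 mg/kg. Urine was collected at 0-24 h and 24-48 h and analysed by online LC-MS. Values are the mean of two independent experiments.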

For data set [6], the target named is T2, UDP-glucuronosyltransferase 1A3 (Homo sapiens, UniProt P35503).
T2 sequence (P35503 whole entry): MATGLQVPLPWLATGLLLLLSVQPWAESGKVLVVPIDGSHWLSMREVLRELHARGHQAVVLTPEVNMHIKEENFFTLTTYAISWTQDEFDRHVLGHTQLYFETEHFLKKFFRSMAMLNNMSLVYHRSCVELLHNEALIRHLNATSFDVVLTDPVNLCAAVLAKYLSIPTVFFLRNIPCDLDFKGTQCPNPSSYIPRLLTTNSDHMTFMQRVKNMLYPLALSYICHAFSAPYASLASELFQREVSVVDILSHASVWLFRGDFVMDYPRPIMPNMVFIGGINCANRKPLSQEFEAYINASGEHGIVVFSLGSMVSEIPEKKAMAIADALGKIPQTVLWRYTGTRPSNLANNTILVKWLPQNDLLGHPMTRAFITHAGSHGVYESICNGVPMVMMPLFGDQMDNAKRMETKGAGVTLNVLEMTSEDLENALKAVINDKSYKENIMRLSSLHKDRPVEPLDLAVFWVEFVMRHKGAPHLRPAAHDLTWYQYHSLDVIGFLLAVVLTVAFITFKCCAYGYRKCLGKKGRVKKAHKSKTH
Description: Drug metabolism assessed as human UGT1A3-mediated N'-glucuronide-triclocarban formation expressed in baculovirus infected insect sf9 cells incubated for 5 mins prior to UDPGA addition measured after 5 to 30 mins by LC-UV analysis. The data set is classed as ADME. In a few lines: as §3

Data set [7] concerns the target T3, UDP-glucuronosyltransferase 2B17 (Homo sapiens, UniProt O75795).
T3 sequence (O75795 whole entry): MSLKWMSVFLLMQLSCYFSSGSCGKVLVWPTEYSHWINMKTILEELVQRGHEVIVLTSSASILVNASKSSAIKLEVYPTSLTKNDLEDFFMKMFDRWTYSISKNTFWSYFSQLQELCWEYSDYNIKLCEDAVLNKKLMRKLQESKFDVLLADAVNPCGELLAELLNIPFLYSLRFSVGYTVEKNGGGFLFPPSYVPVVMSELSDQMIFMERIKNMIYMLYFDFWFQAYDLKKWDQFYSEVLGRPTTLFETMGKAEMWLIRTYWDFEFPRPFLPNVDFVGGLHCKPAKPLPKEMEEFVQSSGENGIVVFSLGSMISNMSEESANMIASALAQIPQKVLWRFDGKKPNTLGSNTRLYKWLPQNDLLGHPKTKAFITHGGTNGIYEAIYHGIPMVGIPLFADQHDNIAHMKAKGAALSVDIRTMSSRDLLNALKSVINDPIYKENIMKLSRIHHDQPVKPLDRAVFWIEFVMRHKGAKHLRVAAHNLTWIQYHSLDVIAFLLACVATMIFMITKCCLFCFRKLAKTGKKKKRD
Description: Drug metabolism assessed as human UGT2B17-mediated N-glucuronide-triclocarban formation expressed in baculovirus infected insect sf9 cells incubated for 5 mins prior to UDPGA addition measured after 5 to 30 mins by LC-UV analysis. The data set is classed as ADME. In a few lines:
as §3

In the case of `O=C(Nc1ccc(Cl)c(Cl)c1)Nc1ccc(Cl)cc1O`, in the data set on Liver microsome [1], the CLH amounted to 2860 µL/min/mg. The Michaelis-Menten constant (Km) at 0.5 h in data set [2] is 3.29 µM. In the data set with Liver microsome [3], the Vmax amounted to 9.42 nmol/min/mg.
Regarding `O=C(Nc1ccc(Cl)cc1)Nc1ccc(Cl)c(Cl)c1` [TRICLOCARBAN], the Drug metabolism entry in data set [4], in data set [6] and in data set [7] was “metabolite_not_detected” each time. The Drug excretion entry in data set [5] is “metabolite_detected”.

The values above are taken from ChEMBL document CHEMBL3525967, “In vitro glucuronidation of the antibacterial triclocarban and its oxidative metabolites” (Drug Metab Dispos, 2012).
